Bioassay records as filed in PubChem BioAssay.
Compounds with a hit are over-represented: about 1.1% of the library has one in this group of screens.
eIF2B yeast act = modulators of yeast eIF2B activity. S. cerevisiae eIF2B-epsilon R284H, GCN4-lacZ luminescence. inhibition, % at 25 µM (by protocol). hit rate 0.91% among 27,000;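 active = mutant luminescence inhibited past about 50% while wild type luminescence and mutant growth stay under set limits, limit read from the data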
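Assay system: yeast eIF2B-epsilon R284H mutant carrying GCN4–beta-galactosidase fusion / Buffer or medium: YPD / Incubation: 16 h growth with compound at 30 °C, 90 min Beta-Glo step / Detection: Beta-Glo luminescence after Z-buffer lysis, growth by 595 nm absorbance / Read-out: % inhibition of reporter signal and growth versus controls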
Yeast tox = Compounds toxic to wild-type S. cerevisiae growth. A595 turbidity, 16 h. growth inhibition, % at 25 µM (by protocol). hit rate 0.3% among 30,000. AID 685;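 active = mutant and wild-type yeast strains alike exhibit over 30% growth inhibition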;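 also: 0% = untreated cell controls and 100% = YPD media blanks without cells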
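System: S. cerevisiae wild-type or eIF2Bepsilon-R284H mutant strain; times: 16 h growth with compound, 30 °C; signal: absorbance at 595 nm (turbidity); measure: growth inhibition (%) versus cell controls and blanks; compound: 25 µM single dose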
Active calls of the source: *.

For CN1C(=O)C(Cc2ccc3c(c2)OCO3)C(=O)N(C)C1=O the results were eIF2B yeast act 15.6 and Yeast tox 10.9.
For O=C(COc1ccc(Cl)cc1Cl)N1CCN(C/C=C/c2ccccc2)CC1 the results were eIF2B yeast act 31.6 and Yeast tox 44.2*.
Screening O[C@H]1C2CCC1C(N1CCCCC1)CC2 (stereo partly drawn) returned eIF2B yeast act 24.3 and Yeast tox 32.1.
For CN(C)C(=O)Oc1ccc(OC(=O)c2ccccc2)cc1 the results were eIF2B yeast act 51.1* and Yeast tox 0.5.
`CN(C)Cc1ccccc1OC(=O)N(C)C` gave eIF2B yeast act 18.8 and Yeast tox 10.0.
For c1ccc2c(c1)CNc1ccccc1O2 the results were eIF2B yeast act 56.5* and Yeast tox -11.8.
CCn1ncc(/C=C2/CC3C4CC=C5CC(O)CCC5(C)C4CCC3(C)C2=O)c1C (stereo not drawn) was read as eIF2B yeast act 33.0.
For Cc1ccc2c(c1)CNc1ccccc1O2 the results were eIF2B yeast act 21.8 and Yeast tox 15.5.
`CN1CCN(C(=O)COc2ccc(S(=O)(=O)NCc3ccccc3)cc2Cl)CC1` gave Yeast tox 15.8.
